The source of these data is ChEMBL document CHEMBL4368872, “Synthesis and anticonvulsant activity of phenoxyacetyl derivatives of amines, including aminoalkanols and amino acids” (Medchemcomm, 2018).

The source made the active and inactive calls. No cut-off for these calls is given here.

The subject of data set [1] is Mus musculus. Put plainly: Anticonvulsant activity in CF-1 mouse model of maximal electroshock-induced seizure assessed as suppression of tonic hind limb extension at 100 mg/kg, ip measured at 2 hrs post dose. Type of data set: functional, organism-based. In general terms: The maximal electroshock test induces tonic seizures with an electrical stimulus.
A short description of data set [2]: Neurotoxicity in CF-1 mouse at 30 mg/kg, ip measured after 0.5 hrs by rotarod test. Type of data set: toxicity, organism-based. The note with it: in vivo. The method in brief:
(§1)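 Mice dosed i.p. were placed on a 1 in. knurled rod turning at 6 rpm. Toxicity was scored as failure to keep balance for at least 1 min, i.e. falling off three or more times. Results are reported as animals showing toxicity / animals tested at each time point.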
A general note: In the rotarod test animals must keep their balance on a rotating rod.

Data set [3] relates to Mus musculus. Put plainly: Anticonvulsant activity in CF-1 mouse model of maximal electroshock-induced seizure assessed as suppression of tonic hind limb extension at 30 mg/kg, ip measured at 0.5 hrs post dose. The data set is classed as functional, organism-based. The essentials: (§2)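 Mice dosed i.p. and given maximal electroshock at 50 mA. Read-out is protection, reported as number protected / number tested at 0.25, 0.5, 1 and 4 h after dosing.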

Data set [4] can be described thus: Neurotoxicity in CF-1 mouse at 100 mg/kg, ip measured after 2 hrs by rotarod test. Type of data set: toxicity, organism-based. The note with it: in vivo. The essentials:
as §1

Data set [5] deals with Mus musculus. In words: Anticonvulsant activity in CF-1 mouse model of maximal electroshock-induced seizure assessed as suppression of tonic hind limb extension at 100 mg/kg, ip measured at 0.5 hrs post dose. The data set is classed as functional, organism-based. The method in brief:
as §2

Data set [6] is described as follows: Neurotoxicity in CF-1 mouse at 300 mg/kg, ip measured after 2 hrs by rotarod test. Type of data set: toxicity, organism-based. To be noted: in vivo. The method in brief: as §1
For data set [7], the system named is Mus musculus. In words: Anticonvulsant activity in CF-1 mouse model of maximal electroshock-induced seizure assessed as suppression of tonic hind limb extension at 300 mg/kg, ip measured at 0.5 hrs post dose. The data set is classed as functional, organism-based. The method in brief: as §2
Data set [8] can be described thus: Neurotoxicity in CF-1 mouse at 100 mg/kg, ip measured after 0.5 hrs by rotarod test. Type of data set: toxicity, organism-based. The note with it: in vivo. The method in brief:
as §1

In data set [9] the test system is Mus musculus. Put plainly: Anticonvulsant activity in CF-1 mouse assessed as protection against 44 mA current-induced seizure at 300 mg/kg, ip after 2 hrs by 6 Hz psychomotor test. The data set is classed as functional, organism-based. The essentials:
(§3)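 Mice dosed i.p. (30, 100, 300 mg/kg; one line at 120 mg/kg read at 15 min). Corneal stimulation at 6 Hz, 44 mA for 3 s from a constant-current device induces a psychomotor seizure with stunned posture, forelimb automatisms, clonus, vibrissae twitching and Straub tail. Scored as number of animals protected / number tested (4 per group) at 0.5 and 2 h.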

Data set [10] can be described thus: Neurotoxicity in CF-1 mouse at 30 mg/kg, ip measured after 2 hrs by rotarod test. To be noted: in vivo. Type of data set: toxicity, organism-based. The method in brief: as §1
For data set [11], the system named is Mus musculus. Put plainly: Anticonvulsant activity in CF-1 mouse assessed as protection against 44 mA current-induced seizure at 100 mg/kg, ip after 2 hrs by 6 Hz psychomotor test. Type of data set: functional, organism-based. The essentials:
as §3

In data set [12] the test system is Mus musculus. In words: Anticonvulsant activity in CF-1 mouse assessed as protection against 44 mA current-induced seizure at 30 mg/kg, ip after 2 hrs by 6 Hz psychomotor test. Type of data set: functional, organism-based. The method in brief: as §3
Data set [13] deals with Mus musculus. Put plainly: Anticonvulsant activity in CF-1 mouse assessed as protection against 44 mA current-induced seizure at 30 mg/kg, ip after 0.5 hrs by 6 Hz psychomotor test. The data set is classed as functional, organism-based. The method in brief:
as §3

Data set [14] concerns Mus musculus. Put plainly: Anticonvulsant activity in CF-1 mouse model of maximal electroshock-induced seizure assessed as suppression of tonic hind limb extension at 30 mg/kg, ip measured at 2 hrs post dose. Type of data set: functional, organism-based.
Data set [15] can be described thus: Neurotoxicity in Sprague-Dawley rat at 100 mg/kg, ip measured after 2 hrs by rotarod test. Type of data set: toxicity, organism-based. The note with it: Sprague-Dawley, in vivo. The essentials: (§4)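 Rat neurotoxicity after i.p. or p.o. dosing was scored as animals impaired / animals tested at each time point. For p.o. dosing, TD50 was obtained by probit analysis.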

Data set [16] concerns Mus musculus. Put plainly: Anticonvulsant activity in CF-1 mouse assessed as protection against 44 mA current-induced seizure at 40 to 80 mg/kg, ip after 0.5 hrs by 6 Hz psychomotor test. Type of data set: functional.
Data set [17] can be described thus: Neurotoxicity in Sprague-Dawley rat at 30 mg/kg, po measured after 1 hr by rotarod test. The data set is classed as toxicity, organism-based. The note with it: in vivo. The method in brief:
as §4

Data set [18] in a line: Neurotoxicity in Sprague-Dawley rat at 30 mg/kg, po measured after 0.5 hrs by rotarod test. The data set is classed as toxicity, organism-based. To be noted: in vivo. The essentials:
as §4

The nature of data set [19]: Neurotoxicity in Sprague-Dawley rat at 30 mg/kg, po measured after 4 hrs by rotarod test. The data set is classed as toxicity, organism-based. The note with it: in vivo. The method in brief: as §4
The nature of data set [20]: Neurotoxicity in CF-1 mouse at 300 mg/kg, ip measured after 0.5 hrs by rotarod test. The data set is classed as toxicity, organism-based. The note with it: in vivo. The method in brief:
as §1

Data set [21] concerns Mus musculus. Put plainly: Anticonvulsant activity in CF-1 mouse model of subcutaneous pentylenetetrazole-induced seizure assessed as reduction in convulsions at 30 mg/kg, ip measured at 0.5 hrs post dose. Type of data set: functional, organism-based. The essentials:
(§5)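 Mice dosed i.p., then given pentylenetetrazole 85 mg/kg in 0.9% NaCl s.c. into the posterior midline of the neck. Seizures watched for at least 30 min. Scored as protected / tested at 0.5 and 4 h.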

Data set [22] concerns Mus musculus. Put plainly: Anticonvulsant activity in CF-1 mouse model of maximal electroshock-induced seizure assessed as suppression of tonic hind limb extension at 300 mg/kg, ip measured at 4 hrs post dose. Type of data set: functional, organism-based. The method in brief:
as §2

Data set [23] deals with Mus musculus. In words: Anticonvulsant activity in CF-1 mouse model of subcutaneous pentylenetetrazole-induced seizure assessed as reduction in convulsions at 30 mg/kg, ip measured at 4 hrs post dose. Type of data set: functional, organism-based. The essentials: as §5
In data set [24] the test system is Mus musculus. In words: Anticonvulsant activity in CF-1 mouse model of subcutaneous pentylenetetrazole-induced seizure assessed as reduction in convulsions at 300 mg/kg, ip measured at 0.5 hrs post dose. The data set is classed as functional, organism-based. The essentials: as §5
Data set [25] is described as follows: Neurotoxicity in CF-1 mouse at 100 mg/kg, ip measured after 4 hrs by rotarod test. Type of data set: toxicity, organism-based. To be noted: in vivo. The method in brief:
as §1

Data set [26] concerns Mus musculus. In words: Anticonvulsant activity in CF-1 mouse model of subcutaneous pentylenetetrazole-induced seizure assessed as reduction in convulsions at 300 mg/kg, ip measured at 4 hrs post dose. The data set is classed as functional, organism-based. The essentials: as §5
The test system of data set [27] is Rattus norvegicus. Put plainly: Anticonvulsant activity in Sprague-Dawley rat model of maximal electroshock-induced seizure assessed as suppression of tonic hind limb extension at 30 mg/kg, po measured at 2 hrs post dose. The data set is classed as functional, organism-based. The essentials: (§6)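 Rats given 30 mg/kg p.o. and tested by maximal electroshock at 150 mA. Scored as number protected / number tested (4 per group) at 0.25, 0.5, 1, 2 and 4 h after dosing.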

Data set [28] can be described thus: Neurotoxicity in Sprague-Dawley rat at 30 mg/kg, po measured after 2 hrs by rotarod test. Type of data set: toxicity, organism-based. To be noted: in vivo. The essentials: as §4
Data set [29] relates to Rattus norvegicus. In words: Anticonvulsant activity in Sprague-Dawley rat model of maximal electroshock-induced seizure assessed as suppression of tonic hind limb extension at 30 mg/kg, po measured at 4 hrs post dose. Type of data set: functional, organism-based. The method in brief: as §6
A short description of data set [30]: Neurotoxicity in CF-1 mouse at 30 mg/kg, ip measured after 4 hrs by rotarod test. Type of data set: toxicity, organism-based. The note with it: in vivo. The essentials:
as §1

Data set [31] concerns Mus musculus. Put plainly: Anticonvulsant activity in CF-1 mouse model of subcutaneous pentylenetetrazole-induced seizure assessed as reduction in convulsions at 100 mg/kg, ip measured at 0.5 hrs post dose. The data set is classed as functional, organism-based. The essentials: as §5
The test system of data set [32] is Mus musculus. In words: Anticonvulsant activity in CF-1 mouse model of subcutaneous pentylenetetrazole-induced seizure assessed as reduction in convulsions at 100 mg/kg, ip measured at 4 hrs post dose. The data set is classed as functional, organism-based. The essentials:
as §5

The subject of data set [33] is Mus musculus. In words: Anticonvulsant activity in CF-1 mouse model of maximal electroshock-induced seizure assessed as suppression of tonic hind limb extension at 30 mg/kg, ip measured at 4 hrs post dose. Type of data set: functional, organism-based. The method in brief:
as §2

Data set [34] is described as follows: Neurotoxicity in Sprague-Dawley rat at 30 mg/kg, po measured after 0.25 hrs by rotarod test. The note with it: in vivo. Type of data set: toxicity, organism-based. The method in brief:
as §4

Data set [35] relates to Mus musculus. In words: Anticonvulsant activity in CF-1 mouse model of maximal electroshock-induced seizure assessed as suppression of tonic hind limb extension at 100 mg/kg, ip measured at 4 hrs post dose. Type of data set: functional, organism-based. The essentials:
as §2

In data set [36] the test system is Rattus norvegicus. Put plainly: Anticonvulsant activity in Sprague-Dawley rat model of maximal electroshock-induced seizure assessed as suppression of tonic hind limb extension at 30 mg/kg, po measured at 1 hr post dose. Type of data set: functional, organism-based. The essentials: as §6
A short description of data set [37]: Neurotoxicity in CF-1 mouse at 300 mg/kg, ip measured after 4 hrs by rotarod test. Type of data set: toxicity, organism-based. The note with it: in vivo. The method in brief: as §1

For `Cc1cccc(OCC(=O)N[C@H]2CC[C@H](O)CC2)c1C`, the outcome with Mus musculus [1], with Mus musculus [3], in the data set with Mus musculus [5], in the data set on Mus musculus [11], with Mus musculus [12] and in the data set on Mus musculus [13] was inactive. For the same molecule, the result in the data set on Mus musculus [14] was inactive. Further, the Activity entry in data set [2], in data set [4], in data set [6], in [8] and in data set [10] was “Non-Toxic” throughout. In addition, the outcome in the data set on Mus musculus [7] and in the data set with Mus musculus [9] was Active.

As a reminder, the TD50 is the dose at which the toxic effect under study appears in half of the subjects. With `NC(=O)N1c2ccccc2C=Cc2ccccc21` [CARBAMAZEPINE], in data set [15], the TD50 at 2 h worked out at 364 mg/kg. The “%max” value in the data set on Mus musculus [16] amounted to 75%.

With `CNC(=O)C(C)NC(=O)COc1c(C)cccc1C` (stereo not given), the Activity entry in [17] is “Non-Toxic”; in [18], “Non-Toxic”; in data set [19] it was “Non-Toxic”; in data set [20], “Toxic”; in data set [2], “Non-Toxic”; in data set [25], “Non-Toxic”. Also, the Activity result in data set [28], in data set [30], in [34] and in [37] was “Non-Toxic” in each case. For the same molecule, the outcome in the data set on Mus musculus [21], in the data set on Mus musculus [22], in the data set with Mus musculus [23], in the data set on Mus musculus [24], in the data set with Mus musculus [26] and in the data set on Mus musculus [3] was inactive. Further, the result in the data set with Rattus norvegicus [27], with Rattus norvegicus [29], in the data set on Mus musculus [31], in the data set on Mus musculus [32], with Mus musculus [33] and in the data set with Mus musculus [35] was inactive. Further, in the data set with Rattus norvegicus [36], the result was inactive. The outcome with Mus musculus [7] was Active.
